# Assay results: ChEMBL document CHEMBL1128260, “3-deaza- and 7-deaza-5'-noraristeromycin and their antiviral properties” (1995)
# Key:
# Assay type in all cases: functional
# E6SM [1] = experiment: The minimum inhibitory concentration required to reduce Vesicular Stomatitis Virus induced cytopathicity by 50% in E6SM cells; conditions: Homo sapiens
# In short: (§1)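 Confluent cell monolayers in microtiter trays were inoculated with 100 CCID50 of virus and allowed 1 h adsorption, then residual virus was removed. Cultures were incubated with varying compound concentrations (400, 200, 100, ... µg/mL). Cytopathicity was scored once it was complete in the untreated infected controls. The value is the concentration reducing virus-induced cytopathicity by 50%.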
# E6SM [2] = experiment: The minimum inhibitory concentration required to reduce HSV-1(KOS) virus induced cytopathicity by 50% was measured on E6SM cells; conditions: Homo sapiens; in short: as §1
# HEL [3] = experiment: The minimum inhibitory concentration required to reduce VZV(Oka) virus induced cytopathicity by 50% was measured on HEL cells; conditions: Homo sapiens; in short: as §1
# E6SM [4] = experiment: The minimum inhibitory concentration required to reduce Vaccinia virus induced cytopathicity by 50% in E6SM cells; conditions: Homo sapiens; in short: as §1
# MDCK [5] = experiment: The minimum inhibitory concentration required to reduce Influenza A virus induced cytopathicity by 50% was measured on MDCK cells; conditions: Canis lupus familiaris; in short: as §1
# HeLa [6] = experiment: Tested for concentration required to cause a microscopically detectable alteration of HeLa cell morphology; conditions: Homo sapiens; read-out: MIC50
# In short: (§2)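 Confluent E6SM, HeLa, Vero or MDCK cell cultures exposed to varying test-compound concentrations and examined microscopically. The value is the concentration causing a microscopically detectable alteration of normal cell morphology.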
# Vero [7] = experiment: The minimum inhibitory concentration required to reduce Reo-1 virus (ATCC VR-230) induced cytopathicity by 50% was measured in Vero cells; conditions: Chlorocebus sabaeus; in short: as §1
# Vero [8] = experiment: The minimum inhibitory concentration required to reduce Parainfluenza virus type 3(ATCC VR-93) induced cytopathicity by 50% in Vero cells; conditions: Chlorocebus sabaeus; in short: as §1
# E6SM [9] = experiment: The minimum inhibitory concentration required to reduce TK HSV-1 (B2006) virus induced cytopathicity by 50% in E6SM cells; conditions: Homo sapiens; in short: as §1
# [10] = tested on: Respiratory syncytial virus; experiment: The minimum inhibitory concentration required to reduce RSV(Long) virus induced cytopathicity by 50% in HeLa cells; conditions: human respiratory syncytial virus; in short: as §1
# HEL [11] = experiment: The minimum inhibitory concentration required to reduce TK-VZV(YS-R) virus induced cytopathicity by 50% was measured on HEL cells; conditions: Homo sapiens; in short: as §1
# Vero [12] = experiment: The minimum inhibitory concentration required to reduce forest virus (ATCC VR-67) induced cytopathicity by 50% in Vero cells; conditions: Chlorocebus sabaeus; in short: as §1
# Vero [13] = experiment: The minimum inhibitory concentration required to reduce Arenavirus (Tacaribe) induced cytopathicity by 50% was measured on Vero cells; conditions: Chlorocebus sabaeus; in short: as §1
# Vero [14] = experiment: The minimum inhibitory concentration required to reduce Arenavirus (Junin) induced cytopathicity by 50% was measured on Vero cells; conditions: Chlorocebus sabaeus; in short: as §1
# E6SM [15] = experiment: Tested for concentration required to cause a microscopically detectable alteration of E6SM cell morphology; conditions: Homo sapiens; read-out: MIC50; in short: as §2
# Vero [16] = experiment: Tested for concentration required to cause a microscopically detectable alteration of Vero cell morphology; conditions: Chlorocebus sabaeus; read-out: MIC50; in short: as §2
# HeLa [17] = experiment: The minimum inhibitory concentration required to reduce Vesicular Stomatitis Virus induced cytopathicity by 50% in HeLa cells; conditions: Homo sapiens; in short: as §1
# HEL [18] = experiment: The minimum inhibitory concentration required to reduce TK-VZV(07-1) virus induced cytopathicity by 50% was measured on HEL cells; conditions: Homo sapiens; in short: as §1
# HEL [19] = experiment: Tested for the concentration required to cause a microscopically detectable alteration of HEL cell morphology; conditions: Homo sapiens; read-out: MIC50
# HeLa [20] = experiment: The minimum inhibitory concentration required to reduce Polio-1 virus induced cytopathicity by 50% in HeLa cells; conditions: Homo sapiens; in short: as §1
# E6SM [21] = experiment: The minimum inhibitory concentration required to reduce HSV-2(G) virus induced cytopathicity by 50% was measured on E6SM cells; conditions: Homo sapiens; in short: as §1
# MDCK [22] = experiment: The minimum inhibitory concentration required to reduce Influenza B virus induced cytopathicity by 50% was measured on MDCK cells; conditions: Canis lupus familiaris; in short: as §1
# CCRF-CEM [23] = experiment: Tested for concentration required to cause a microscopically detectable alteration of CEM cell morphology; conditions: Homo sapiens
# CCRF-CEM [24] = experiment: The minimum inhibitory concentration required to reduce HIV-1(IIIB) virus induced cytopathicity by 50% was measured on CEM cells; conditions: Homo sapiens
# In short: (§3)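 CEM cells at 250,000-300,000 cells/mL were infected with HIV-1 (IIIB) or HIV-2 (ROD) at 100 CCID50/mL. The infected suspension was added to serial compound dilutions and incubated 4 days at 37 °C. Cultures were then examined for syncytium (giant cell) formation, and the 50% inhibitory concentration was recorded.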
# MDCK [25] = experiment: Tested for the concentration required to cause a microscopically detectable alteration of MCDK cell morphology; conditions: Canis lupus familiaris; read-out: MIC50; in short: as §2
# E6SM [26] = experiment: The minimum inhibitory concentration required to reduce TK-HSV-1(VMW 1837) virus induced cytopathicity by 50% in E6SM cells; conditions: Homo sapiens; in short: as §1
# HEL [27] = experiment: The minimum inhibitory concentration required to reduce VZV(YS) virus induced cytopathicity by 50% was measured on HEL cells; conditions: Homo sapiens; in short: as §1
# HeLa [28] = experiment: The minimum inhibitory concentration required to reduce Coxsackie B4 virus induced cytopathicity by 50% in HeLa cells.; conditions: Homo sapiens; in short: as §1
# HEL [29] = experiment: The minimum inhibitory concentration required to reduce CMV(AD-169) virus induced cytopathicity by 50% was measured on HEL cells; conditions: Homo sapiens; in short: as §1
# CCRF-CEM [30] = experiment: The minimum inhibitory concentration required to reduce HIV-2(ROD) virus induced cytopathicity by 50% was measured on CEM cells; conditions: Homo sapiens; in short: as §3
# Vero [31] = experiment: The minimum inhibitory concentration required to reduce Sindbis virus ([…]) induced cytopathicity by 50% in Vero cells; conditions: Chlorocebus sabaeus; in short: as §1
# HEL [32] = experiment: The minimum inhibitory concentration required to reduce CMV(Davis) virus induced cytopathicity by 50% was measured on HEL cells; conditions: Homo sapiens; in short: as §1
Structure (SMILES),MIC50 (E6SM [1]) [µg/mL],MIC50 (E6SM [2]) [µg/mL],MIC50 (HEL [3]) [µg/mL],MIC50 (E6SM [4]) [µg/mL],MIC50 (MDCK [5]) [µg/mL],Minimum cytotoxic concentration (HeLa [6]) [µg/mL],MIC50 (Vero [7]) [µg/mL],MIC50 (Vero [8]) [µg/mL],MIC50 [10] [µg/mL],MIC50 (Vero [12]) [µg/mL],MIC50 (Vero [13]) [µg/mL],MIC50 (Vero [14]) [µg/mL],minimum cytotoxic concentration (microscopic alteration of cell morphology) (E6SM [15]) [µg/mL],Minimum cytotoxic concentration (Vero [16]) [µg/mL],MIC50 (HeLa [17]) [µg/mL],Minimum cytotoxic concentration (MCC) (HEL [19]) [µg/mL],MIC50 (HeLa [20]) [µg/mL],MIC50 (E6SM [21]) [µg/mL],MIC50 (MDCK [22]) [µg/mL],Minimum cytotoxic concentration (MDCK [25]) [µg/mL],also measured
"Nc1nccc2c1ncn2C1CC(O)C(O)C1O (single isomer, unassigned; (-))",0.7,> 400,> 40,0.4,150,> 400,7,1,> 150,> 200,> 40,> 40,> 400,> 200,2,> 200,> 400,> 400,> 200,> 200,MIC50 (E6SM [9]): 300 µg/mL; MIC50 (HEL [11]): > 40 µg/mL; MIC50 (HEL [18]): > 30 µg/mL; MIC50 (CCRF-CEM [23]): 27 µg/mL; MIC50 (CCRF-CEM [24]): > 20 µg/mL; MIC50 (E6SM [26]): 300 µg/mL; MIC50 (HEL [27]): > 40 µg/mL; MIC50 (HeLa [28]): > 400 µg/mL; MIC50 (HEL [29]): > 40 µg/mL; MIC50 (CCRF-CEM [30]): > 20 µg/mL; MIC50 (Vero [31]): > 200 µg/mL; MIC50 (HEL [32]): > 40 µg/mL
Nc1ncnc2c1ccn2[C@H]1C[C@@H](O)[C@H](O)[C@@H]1O,70,300,> 40,150,> 200,> 400,> 200,100,100,> 200,> 20,> 20,> 400,> 400,300,> 200,> 400,> 400,> 200,> 200,MIC50 (E6SM [9]): 300 µg/mL; MIC50 (HEL [11]): > 40 µg/mL; MIC50 (HEL [18]): > 40 µg/mL; MIC50 (CCRF-CEM [23]): > 500 µg/mL; MIC50 (CCRF-CEM [24]): > 500 µg/mL; MIC50 (E6SM [26]): 300 µg/mL; MIC50 (HEL [27]): > 40 µg/mL; MIC50 (HeLa [28]): > 400 µg/mL; MIC50 (HEL [29]): > 40 µg/mL; MIC50 (CCRF-CEM [30]): > 500 µg/mL; MIC50 (Vero [31]): > 200 µg/mL; MIC50 (HEL [32]): > 40 µg/mL
Nc1ncnc2c1ncn2[C@@H]1C[C@H](O)[C@@H](O)[C@H]1O [NORARISTEROMYCIN],0.1,> 400,> 50,0.04,> 100,> 400,0.7,0.07,> 200,> 400,8,6,> 400,> 400,0.2,50,> 400,> 400,> 100,> 400,MIC50 (CCRF-CEM [23]): 0.4 µg/mL; MIC50 (CCRF-CEM [24]): > 0.16 µg/mL; MIC50 (HEL [27]): > 50 µg/mL; MIC50 (HeLa [28]): > 400 µg/mL; MIC50 (HEL [29]): 0.01 µg/mL; MIC50 (CCRF-CEM [30]): > 0.16 µg/mL; MIC50 (Vero [31]): > 400 µg/mL; MIC50 (HEL [32]): 0.03 µg/mL
Nc1ncnc2c1ncn2[C@@H]1C=C(CO)[C@@H](O)[C@H]1O [NEOPLANOCIN A],2,70,4,0.2,0.3,1,0.7,0.2,> 1.2,7,1,1,100,40,2,20,> 40,> 100,> 4,4,MIC50 (E6SM [9]): 20 µg/mL; MIC50 (HEL [11]): 3 µg/mL; MIC50 (HEL [18]): 4 µg/mL; MIC50 (E6SM [26]): 70 µg/mL; MIC50 (HEL [27]): 5 µg/mL; MIC50 (HeLa [28]): > 40 µg/mL; MIC50 (HEL [29]): 0.6 µg/mL; MIC50 (Vero [31]): 2 µg/mL; MIC50 (HEL [32]): 0.4 µg/mL
